Experimental data published in ChEMBL document CHEMBL3612027, “Substrate-guided optimization of the syringolins yields potent proteasome inhibitors with activity against leukemia cell lines” (Bioorg Med Chem, 2015).

Experiments:
[1] = test system: NCI-H226; test: Cytotoxicity against human NCI-H226 cells assessed as cell growth at 10 uM after 48 hrs relative to control; assay type: functional; conditions: NCI-H226, 48 h, read-out: Activity
How it was run: (§1)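 Run at the National Cancer Institute as a single-dose screen across its 60-cell-line cancer panel. Compound was tested at 10 micromolar, and growth was expressed as a percentage of negative-control cultures.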

[2] = test system: SNB-19; test: Cytotoxicity against human SNB19 cells assessed as cell growth at 10 uM after 48 hrs relative to control; assay type: functional; conditions: SNB-19, 48 h, read-out: Activity
How it was run: (§2)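 Submitted to the National Cancer Institute for a single-dose screen at 10 micromolar against 60 cancer cell lines. Growth is expressed relative to negative-control cultures.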

[3] = test system: OVCAR-5; test: Cytotoxicity against human OVCAR5 cells assessed as cell growth at 10 uM after 48 hrs relative to control; assay type: functional; conditions: OVCAR-5, 48 h, read-out: Activity; how it was run: as §1
[4] = test system: HOP-92; test: Cytotoxicity against human HOP92 cells assessed as cell growth at 10 uM after 48 hrs relative to control; assay type: functional; conditions: HOP-92, 48 h, read-out: Activity; how it was run: as §1
[5] = test system: NCI/ADR-RES; test: Cytotoxicity against human NCI/ADR-RES cells assessed as cell growth at 10 uM after 48 hrs relative to control; assay type: functional; conditions: read-out: Activity; how it was run: as §1
[6] = test system: HOP-62; test: Cytotoxicity against human HOP62 cells assessed as cell growth at 10 uM after 48 hrs relative to control; assay type: functional; conditions: HOP-62, 48 h, read-out: Activity; how it was run: as §1
[7] = test system: SK-OV-3; test: Cytotoxicity against human SKOV3 cells assessed as cell growth at 10 uM after 48 hrs relative to control; assay type: functional; conditions: SK-OV-3, 48 h, read-out: Activity; how it was run: as §1
[8] = test system: A498; test: Cytotoxicity against human A498 cells assessed as cell growth at 10 uM after 48 hrs relative to control; assay type: functional; conditions: A498, 48 h, read-out: Activity; how it was run: as §1
[9] = test system: SK-MEL-28; test: Cytotoxicity against human SK-MEL-28 cells assessed as cell growth at 10 uM after 48 hrs relative to control; assay type: functional; conditions: SK-MEL-28, 48 h, read-out: Activity; how it was run: as §1
[10] = molecular target: T1, Proteasome Macropain subunit MB1 (Homo sapiens, UniProt P28074); test: Inhibition of human 20S proteasome beta5 subunit using Suc-LLVY-AMC as substrate by fluorescence assay
T1 sequence (P28074 whole entry): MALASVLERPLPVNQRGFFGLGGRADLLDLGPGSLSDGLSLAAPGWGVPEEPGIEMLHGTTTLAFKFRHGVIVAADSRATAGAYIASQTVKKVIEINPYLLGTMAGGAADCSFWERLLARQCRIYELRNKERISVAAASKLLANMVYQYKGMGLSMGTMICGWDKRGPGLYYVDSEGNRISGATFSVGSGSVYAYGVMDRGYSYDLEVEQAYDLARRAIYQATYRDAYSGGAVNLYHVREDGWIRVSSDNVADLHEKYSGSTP

[11] = Cytotoxicity against human RPMI-8226 cells after 48 hrs; assay type: functional; conditions: RPMI-8226, 48 h
[12] = test system: MDA-MB-231; test: Cytotoxicity against human MDA-MB-231 cells assessed as cell growth at 10 uM after 48 hrs relative to control; assay type: functional; conditions: MDA-MB-231, 48 h, read-out: Activity; how it was run: as §1
[13] = test system: LOX IMVI; test: Cytotoxicity against human LOXIMVI cells assessed as cell growth at 10 uM after 48 hrs relative to control; assay type: functional; conditions: read-out: Activity; how it was run: as §1
[14] = test system: NCI-H522; test: Cytotoxicity against human NCI-H522 cells assessed as cell growth at 10 uM after 48 hrs relative to control; assay type: functional; conditions: NCI-H522, 48 h, read-out: Activity; how it was run: as §1
[15] = test system: SR; test: Cytotoxicity against human SR cells assessed as cell growth at 10 uM after 48 hrs relative to control; assay type: functional; conditions: read-out: Activity; how it was run: as §2
[16] = test system: UACC-257; test: Cytotoxicity against human UACC257 cells assessed as cell growth at 10 uM after 48 hrs relative to control; assay type: functional; conditions: UACC-257, 48 h, read-out: Activity; how it was run: as §2
[17] = test system: DU-145; test: Cytotoxicity against human DU145 cells assessed as cell growth at 10 uM after 48 hrs relative to control; assay type: functional; conditions: DU-145, 48 h, read-out: Activity; how it was run: as §1
[18] = test system: SK-MEL-2; test: Cytotoxicity against human SK-MEL-2 cells assessed as cell growth at 10 uM after 48 hrs relative to control; assay type: functional; conditions: SK-MEL-2, 48 h, read-out: Activity; how it was run: as §1
[19] = test system: RPMI-8226; test: Cytotoxicity against human RPMI8226 cells assessed as cell growth at 10 uM after 48 hrs relative to control; assay type: functional; conditions: RPMI-8226, 48 h, read-out: Activity; how it was run: as §1
[20] = test system: CAKI-1; test: Cytotoxicity against human Caki1 cells assessed as cell growth at 10 uM after 48 hrs relative to control; assay type: functional; conditions: CAKI-1, 48 h, read-out: Activity; how it was run: as §1
[21] = test system: SF-295; test: Cytotoxicity against human SF295 cells assessed as cell growth at 10 uM after 48 hrs relative to control; assay type: functional; conditions: SF-295, 48 h, read-out: Activity; how it was run: as §1
[22] = test system: SK-MEL-5; test: Cytotoxicity against human SK-MEL-5 cells assessed as cell growth at 10 uM after 48 hrs relative to control; assay type: functional; conditions: SK-MEL-5, 48 h, read-out: Activity; how it was run: as §1
[23] = test system: OVCAR-4; test: Cytotoxicity against human OVCAR4 cells assessed as cell growth at 10 uM after 48 hrs relative to control; assay type: functional; conditions: OVCAR-4, 48 h, read-out: Activity; how it was run: as §1
[24] = test system: MDA-MB-468; test: Cytotoxicity against human MDA-MB-468 cells assessed as cell growth at 10 uM after 48 hrs relative to control; assay type: functional; conditions: MDA-MB-468, 48 h, read-out: Activity; how it was run: as §1
[25] = test system: K562; test: Cytotoxicity against human K562 cells assessed as cell growth at 10 uM after 48 hrs relative to control; assay type: functional; conditions: K562, 48 h, read-out: Activity; how it was run: as §1
[26] = test system: NCI-H460; test: Cytotoxicity against human NCI-H460 cells assessed as cell growth at 10 uM after 48 hrs relative to control; assay type: functional; conditions: NCI-H460, 48 h, read-out: Activity; how it was run: as §1
[27] = molecular target: T2, Proteasome Macropain subunit MB1 (Homo sapiens) (UniProt P28074)
T2 sequence (whole entry): T1 sequence (P28074 whole entry)

| Structure (SMILES) | growth at 10 µM [1] [%] | growth at 10 µM [2] [%] | growth at 10 µM [3] [%] | growth at 10 µM [4] [%] | growth at 10 µM [5] [%] | growth at 10 µM [6] [%] | growth at 10 µM [7] [%] | growth at 10 µM [8] [%] | growth at 10 µM [9] [%] | Ki [10] [nM] | growth at 10 µM [12] [%] | growth at 10 µM [13] [%] | growth at 10 µM [15] [%] | growth at 10 µM [16] [%] | growth at 10 µM [17] [%] | growth at 10 µM [18] [%] | growth at 10 µM [19] [%] | growth at 10 µM [20] [%] | growth at 10 µM [21] [%] | growth at 10 µM [22] [%] | other results |
| --- | --- | --- | --- | --- | --- | --- | --- | --- | --- | --- | --- | --- | --- | --- | --- | --- | --- | --- | --- | --- | --- |
| COC(=O)[C@@H](NC(=O)N[C@@H](Cc1ccccc1)C(=O)N[C@H]1CCCCNC(=O)/C=C/[C@H](Cc2c[nH]c3ccccc23)NC1=O)C(C)C | 65.7 | 51.2 | 113 | 91.3 | 99.1 | 113 | 95.4 | 78.2 | 62.7 | 385 | 79.1 | 64.7 | 21.9 | 87.1 | 95.1 | 22.3 | 21.2 | 106 | 99.7 | 63.9 | GI50 [11]: 343 nM; growth at 10 µM [14]: -0.14%; growth at 10 µM [23]: 102%; growth at 10 µM [24]: 18%; growth at 10 µM [25]: 82.1%; growth at 10 µM [26]: 99.1% |
| COC(=O)[C@@H](NC(=O)N[C@@H](Cc1ccccc1)C(=O)N[C@H]1CCCCNC(=O)/C=C/[C@H](C(C)C)NC1=O)C(C)C | 54.7 | 48.8 | 104 | 18.9 | 105 | 84.4 | 101 | 104 | 52.1 | 950 | 60.8 | 15.2 | 8.54 | 58.5 | 53.1 | 12.7 | 23.1 | 98.3 | 101 | 34 | growth at 10 µM [14]: -43.8%; growth at 10 µM [23]: 56.6%; growth at 10 µM [24]: 31.2%; growth at 10 µM [25]: 47.2%; growth at 10 µM [26]: 59.6% |
| COC(=O)[C@@H](NC(=O)N[C@@H](Cc1ccccc1)C(=O)N[C@H]1CCCCNC(=O)/C=C/[C@H](Cc2ccccc2)NC1=O)C(C)C | -44.2 | 39.8 | 87 | 15.7 | 98.8 | 51.6 | 61.1 | 40.7 | 33.3 | 447 | 23.2 | -4.92 | 1.45 | 16.4 | 46.1 | 0.98 | 7.17 | 106 | 51.3 | 18.6 | GI50 [11]: 2720 nM; Kin [27]: 0.000623 s⁻¹; growth at 10 µM [14]: -37%; growth at 10 µM [23]: 53.3%; growth at 10 µM [24]: 0.26%; growth at 10 µM [25]: 34.7%; growth at 10 µM [26]: 35.6% |
| COC(=O)[C@@H](NC(=O)N[C@H](C(=O)N[C@H]1CCCCNC(=O)/C=C/[C@H](C(C)C)NC1=O)C(C)C)C(C)C | -24 | 34 | 58.4 | -8.79 | 100 | 22.9 | 47.5 | 43.2 | 30.2 | 2120 | 24.4 | -24.1 | 7.05 | 33.4 | 42 | 1.6 | 15.2 | 103 | 58.9 | -4.25 | GI50 [11]: 3970 nM; growth at 10 µM [23]: 6.22%; growth at 10 µM [24]: -0.21%; growth at 10 µM [25]: 40.5%; growth at 10 µM [26]: 28.9% |
| COC(=O)[C@@H](NC(=O)N[C@H](C(=O)N[C@H]1CCCCNC(=O)/C=C/[C@H](Cc2c[nH]c3ccccc23)NC1=O)C(C)C)C(C)C | 15.1 | 41.7 | 61.1 | 18 | 98.4 | 95 | 15.4 | 37.9 | 41.9 | 1710 | 39 | 25.1 | 9.87 | 65.4 | 52 | 17.4 | 19 | 98.8 | 85.4 | 60.6 | growth at 10 µM [14]: -17.8%; growth at 10 µM [23]: 2.98%; growth at 10 µM [25]: 52%; growth at 10 µM [26]: 45.5% |
